FLuc stim CS – affects firefly luciferase, flagging false hits in luciferase stimulation screens; ATPlite luciferase biochemical, luminescence, 10 min; 0 = ATP-free wells, 1 = DMSO control; 200,000 tested, under 10 active; AID 1027; P08659; activation factor at 10 µM;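 active means luciferase activation factor, scaled between plate controls, of at least 2 with compound at 10 µM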
Target sequence (P08659 whole entry, looked up): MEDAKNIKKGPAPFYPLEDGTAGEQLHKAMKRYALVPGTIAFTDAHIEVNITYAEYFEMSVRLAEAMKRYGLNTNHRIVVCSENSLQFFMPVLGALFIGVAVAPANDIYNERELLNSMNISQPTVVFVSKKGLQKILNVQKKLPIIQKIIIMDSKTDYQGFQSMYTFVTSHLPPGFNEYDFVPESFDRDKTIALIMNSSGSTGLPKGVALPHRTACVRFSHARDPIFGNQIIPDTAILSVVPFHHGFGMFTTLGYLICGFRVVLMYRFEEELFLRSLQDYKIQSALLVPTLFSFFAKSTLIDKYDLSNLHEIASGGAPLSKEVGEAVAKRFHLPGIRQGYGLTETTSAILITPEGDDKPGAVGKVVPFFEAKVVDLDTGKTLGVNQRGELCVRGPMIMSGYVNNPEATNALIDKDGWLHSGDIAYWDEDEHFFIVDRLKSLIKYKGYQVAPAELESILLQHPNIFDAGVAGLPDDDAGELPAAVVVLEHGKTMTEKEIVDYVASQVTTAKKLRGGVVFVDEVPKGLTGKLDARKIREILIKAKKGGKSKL
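Assay system: Luciferase/luciferin detection reagent, cell-free biochemical luciferase assay / Read-out: luciferase activation / Benchmarks: No-ATP low control, compound-free enzyme-plus-ATP high control / Medium: PBS buffer for ATP / Detection: luminescence measurement of luciferase light output / Schedule: 10 min at ambient temperature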
TRAIL sens C8 – sensitizes caspase-8 expressing cells to TRAIL | inhibition (viability loss, TRAIL sensitization), % at 10 µM | 1% of 360,000 active | AID 624354 | NB7+C8 cells + TRAIL, ATPlite viability luminescence;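 active means compounds causing at least 50% loss of cell viability in the single-dose screen, relative to plate controls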
FLuc inhib CS – Photinus pyralis luciferase inhibition counter-screen; ATPLite firefly luciferase biochemical luminescence, 10 min; inhibition, % at 10 µM; 1.5% of 200,000 active; AID 1006;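 active means inhibition above about 50% when tested at 10 µM, limit read from the data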
PPC-1+TRAIL kill – PPC-1 cancer cell killing with TRAIL present; AID 1443; PPC-1 cells + TRAIL, ATPLite viability luminescence; 0.41% of 220,000 active; cell killing (% activity), % at 4 µM or 5 µM;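 active means cell killing above 50% in the first pass at 4 µM, then a duplicate retest at 5 µM averaging 50% or more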
Hits are given with their value; – = inactive; · = no result shown. Hits are enriched below; roughly 1.5% of the tested compounds scored in any of these assays.

SMILES | FLuc stim CS | TRAIL sens C8 | FLuc inhib CS | PPC-1+TRAIL kill
O=C(Nc1ccccc1SC(=O)c1ccccc1)c1ccccc1 | · | – | · | ·
O=C(CSC(=S)N1CCSCC1)c1ccc(Cl)cc1 | – | – | – | –
N#Cc1c(/N=C/c2cccs2)sc2c1CCCCC2 | – | 54.0 | 86.5 | –
O=C(NC(=S)Nc1ccc(N2CCCCC2)cc1)c1ccco1 | – | – | 63 | –
CCCOc1cc(C)c(S(=O)(=O)N2CCN(C)CC2)cc1C | – | – | – | –
O=C(c1ccco1)N1CCN(C(=O)c2ccco2)CC1 | · | – | · | ·
CCOc1ccccc1CN1CCNC(=O)C1CC(=O)NC1CCCCCC1 (centres undefined) | · | – | · | ·
Cc1ccc(-n2c(C)cc(C(=O)CSc3n[nH]c(N)n3)c2C)cc1 | – | – | – | –
CC(C)c1cc(C(=O)N2CCN(C(c3ccccc3)c3ccccc3)CC2)no1 | – | – | – | –
COc1ccc2[nH]c(C(=O)Nc3ccc(C)c(F)c3)cc2c1 | · | – | · | –
COc1cc2c(cc1OC)C(c1ccc(Br)cc1)N(C(=O)c1ccccc1C(=O)O)CC2 (centres undefined) | · | – | · | ·
COc1ccc(C(=O)O/N=C(\C)c2nccs2)cc1 | – | – | 92 | –
O=[N+]([O-])c1c(Nc2ccccn2)cc(Cl)c2nonc12 | · | 84.5 | · | –
O=S1(=O)c2cccc3cccc(c23)N1Cc1nnc(-c2ccccc2Br)o1 | – | – | – | –
O=C(N/N=C/c1ccccn1)c1ccc([N+](=O)[O-])cc1 | – | – | 66.8 | –
CCn1cnc2cc(NC(=O)c3cccs3)ccc21 | – | – | 51 | –
O=C(CC1C(=O)NCCN1C(=O)Nc1ccccc1)Nc1ccc2c(c1)OCCO2 (centres undefined) | – | – | – | –
Cc1ccc(C2=NN(CCC(=O)NCCC(C)C)C(=O)CC2)cc1 | – | · | – | –
CN(C)c1ccc(C(=O)n2nnc3ccccc32)cc1 | – | – | 81 | –
N/C(=N\OC(=O)c1ccc(Cl)cc1)c1cccnc1 | – | 91 | 94 | –
Cc1ccc(SCc2cn3c(C)csc3n2)cc1 | – | – | 63.6 | –
CCCOC(=O)c1ccc(-c2ccc(C=O)o2)cc1 | – | – | – | 50.4
Cc1onc(-c2c(Cl)cccc2Cl)c1C(=O)ONC(=O)c1ccccc1 | · | 52 | · | –
Nc1nccc(-c2cc(-c3ccc(Cl)cc3Cl)no2)n1 | · | 68.8 | · | –
COc1ccc(C=C2C(=O)c3ccccc3C2=O)cc1O | – | – | 62 | –
SMILES | FLuc stim CS | TRAIL sens C8 | FLuc inhib CS | PPC-1+TRAIL kill
CC(C)(C)c1ccc(NC(=O)c2ccsc2)cc1 | · | 69 | · | –
O/N=C/c1ccccc1OCc1ccccc1F | – | – | – | –
CC(=O)Nc1cc(Cl)c(N=Cc2ccc(O)cc2O)cc1Cl | – | – | – | –
O=S(=O)(c1ccc(Nc2ccc(-c3ccc4c(c3)OCCO4)nn2)cc1)N1CCCC1 | – | – | – | –
O=C(/C=C/c1ccco1)Nc1ccc(C(=O)N2CCOCC2)cc1 | – | – | – | –
CC(C)(C)n1cnc2cc(NC(=O)c3ccccc3)ccc21 | · | – | · | ·
N/C(Cn1cncn1)=N\OC(=O)c1ccc(Cl)cc1 | – | – | – | –
Cc1ccc(C2=C/C(=C/c3cccs3)C(=O)O2)cc1 | – | – | 85 | –
CC(=NOC(=O)C1CCCCC1)c1nccs1 | · | – | · | ·
O=C(N/N=C/c1ccco1)c1ccncc1 | – | – | – | –
CCCCC(CC)CN=C(N)NC(N)=NCCCCCCN=C(N)NC(N)=NCC(CC)CCCC (centres undefined) | · | 95 | · | ·
Cc1cc(C)n(-c2nc(NC(C)(C)C)nc(NC(C)(C)C)n2)n1 | – | – | – | –
CCCN(CCC)C(=O)C(CCC(=O)O)NC(=O)c1ccccc1 (centres undefined) | – | – | – | –
O=C1Nc2ccccc2C1Cc1ccccc1 (centres undefined) | · | – | · | –
CC1(C)Cc2c(sc(NC(=O)c3ccc(Br)o3)c2C#N)CO1 | – | – | 63.7 | –
CC(C)CCn1cnc2c([nH]c3cccc(Cl)c32)c1=O | – | 51.8 | – | –
O=[N+]([O-])c1ccc(SNc2ccccc2)c([N+](=O)[O-])c1 | · | – | · | ·
CCC[C@H](CN[C@@H](CNC)[C@H](C)CC)NCCc1cc(C(F)(F)F)cc(C(F)(F)F)c1 | · | 88 | · | ·
Cc1ccc(O)c(N=CC2=C(O)c3ccccc3C2=O)c1 | – | – | – | –
COc1ccc(-c2nc3ccccc3n2OCC(=O)O)cc1 | – | – | 72 | –
CCCC(=O)OCCNc1cc(Sc2nccn2C)c2nonc2c1[N+](=O)[O-] | – | 57 | – | –
CC1CCCN(S(=O)(=O)c2ccc(C(=O)Nc3nnc(C4=COCCO4)o3)cc2)C1 (centres undefined) | · | – | · | ·
Cc1occc1-c1nnc(SCC(=O)Nc2ccccn2)o1 | – | – | – | –
COc1ccc(CNC(=O)N2CCN(C(=O)c3ccccc3)CC2)cc1 | · | – | · | ·
COc1ccccc1/C=C/C(=O)Nc1ccc2c(c1)OCCO2 | – | 75.4 | 84.8 | 56.2
SMILES | FLuc stim CS | TRAIL sens C8 | FLuc inhib CS | PPC-1+TRAIL kill
CCc1cc2c(=O)c(-c3ccc4c(c3)OCCO4)coc2cc1OS(C)(=O)=O | – | – | 52 | –
O=C(N/N=C/c1ccc([N+](=O)[O-])cc1)c1cc(C2CC2)[nH]n1 | · | – | · | ·
O=C(NC1CC1)C1CCN(S(=O)(=O)c2ccc(Cl)c([N+](=O)[O-])c2)CC1 | · | 64.1 | · | ·
Oc1ccc(C=Nc2ccc(N3CCOCC3)cc2)c(O)c1 | – | – | 77.8 | –
COc1ccc2cc(-c3ccccc3)ncc2c1 | · | 62 | · | ·
CCOc1cccc2cc(-c3cn4cc(C)ccc4n3)c(=O)oc12 | – | 66 | 68 | –
Cc1ccccc1CNC(=O)COc1ccccc1 | · | – | · | ·
C(=N\NC1=Nc2cccc3cccc1c23)/c1ccccn1 | – | 71 | 66 | –
CSc1ccc(Cl)c(C(=O)Nc2ccc(Cl)cn2)c1 | – | – | – | –
N#Cc1ccccc1NC(=O)c1ccc2c(Cl)c3c(nc2c1)CCCC3 | – | – | 50 | –
CCCn1cnc2cc(NC(=O)c3ccco3)ccc21 | · | – | · | ·
N/C(=N\OC(=O)c1ccc(Cl)cc1Cl)c1cccnc1 | – | 61 | 93 | –
Cc1ccc(/C=C/C(=O)Nn2cnnc2)cc1 | – | – | – | –
CCC(CC)C(=O)Nc1cccc(/C(C)=N\NC(=O)c2ccc(C)s2)c1 | – | – | – | –
CC[n+]1c(/C=C/N(C)c2ccccc2)n(-c2ccccc2)c2ccc(-c3nc4ccccc4s3)cc21 | · | 91 | · | ·
Cc1ccc(C(=O)Nc2ccc3c(c2)OCCO3)c(C)c1 | · | 87.4 | · | ·
CN(C)c1ccc(-c2noc(-c3ccccc3O)n2)cc1 | – | – | 57.9 | –
O=C(CSCSCC(=O)Nc1ccc2c(c1)OCO2)Nc1ccc2c(c1)OCO2 | – | – | – | –
COC(=O)c1sc(NC(=S)NC(=O)c2ccc(F)cc2)nc1C | – | · | – | –
COc1ccc(-n2cc(C(=O)c3ccccc3O)cn2)cc1 | – | 50 | 66 | –
